Laboratory results reported in ChEMBL document CHEMBL1255433 (Antimicrob Agents Chemother, 2010).
The source made the active and inactive calls. The calls are words filed in the database; no cut-off is given here.

What was measured:
Plasmodium falciparum [1] = experiment: Antiplasmodial activity against Plasmodium falciparum F32-Tanzania assessed as inhibition of parasite growth at 0.1 uM treated for 96 hrs; format: functional, organism-based
How it was run: (§1)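 Sorbitol-synchronized ring cultures (5% parasitemia, 2.5% hematocrit) in O+ human RBCs, RPMI with 5% human serum, 37°C, 5% CO2. Medium was swapped for artemisinin-containing medium for 48 or 96 h, then washed out and culture resumed drug-free. Parasitemia was tracked to record days to reach 5%; cultures with no parasites by day 21 were scored as no recovery. Runs were done at least three times, except 48 h/70 μM and the 96 h conditions, which were done once.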

Plasmodium falciparum [2] = experiment: Antiplasmodial activity against artemisinin-tolerant Plasmodium falciparum F32-Tanzania assessed as time required to reach 5% parasitaemia at 0.1 uM treated for 96 hrs; format: functional; how it was run: as §1
Plasmodium falciparum [3] = experiment: Antiplasmodial activity against Plasmodium falciparum F32-Tanzania assessed as inhibition of parasite growth at 1 uM treated for 96 hrs; format: functional, organism-based; how it was run: as §1
Plasmodium falciparum [4] = experiment: Antiplasmodial activity against artemisinin-tolerant Plasmodium falciparum F32-Tanzania assessed as time required to reach 5% parasitaemia at 1 uM treated for 96 hrs; format: functional; how it was run: as §1
Plasmodium falciparum [5] = experiment: Antiplasmodial activity against artemisinin-tolerant Plasmodium falciparum F32-Tanzania assessed as parasitaemia at 9 uM after 48 hrs by rhodamine 123 staining; format: functional
How it was run: (§2)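 Infected RBCs were stained with R123 (1 μg/ml in RPMI, 37°C, 5 min), washed, and incubated 30 min under culture conditions. Nuclei were counterstained with DAPI (1 μg/ml, 37°C, 20 min). Thin smears were read the same day by epifluorescence; R123-positive (polarized mitochondria) parasites were scored as viable.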

Plasmodium falciparum [6] = experiment: Antiplasmodial activity against artemisinin-tolerant Plasmodium falciparum F32-Tanzania assessed as decrease in appearance of late trophozoites at 9 uM after 24 hrs by rhodamine 123 staining; format: functional, organism-based; how it was run: as §2
Plasmodium falciparum [7] = experiment: Antiplasmodial activity against artemisinin-tolerant Plasmodium falciparum F32-Tanzania assessed as decrease in appearance of late trophozoites at 9 uM after 48 hrs by rhodamine 123 staining; format: functional, organism-based; how it was run: as §2
Plasmodium falciparum [8] = experiment: Antiplasmodial activity against artemisinin-tolerant Plasmodium falciparum F32-Tanzania assessed as decrease in occurrence of normal parasite cell cycle at 9 uM measured after 24 to 30 hrs of drug removal by rhodamine 123 staining; format: functional, organism-based; how it was run: as §2
Plasmodium falciparum [9] = experiment: Antiplasmodial activity against artemisinin-tolerant Plasmodium falciparum F32-Tanzania assessed as decrease in appearance of late trophozoites at 9 uM measured after 24 to 30 hrs of drug removal by rhodamine 123 staining; format: functional, organism-based; how it was run: as §2
Plasmodium falciparum [10] = experiment: Antiplasmodial activity against artemisinin-tolerant Plasmodium falciparum F32-Tanzania assessed as decrease in appearance of late schizonts at 9 uM measured after 24 to 30 hrs of drug removal by rhodamine 123 staining; format: functional, organism-based; how it was run: as §2
Plasmodium falciparum [11] = experiment: Antiplasmodial activity Plasmodium falciparum F32-Tanzania assessed as decrease in appearance of parasite quiescent rings at 9 uM after 48 hrs by rhodamine 123 staining; format: functional, organism-based; how it was run: as §2
Plasmodium falciparum [12] = experiment: Antiplasmodial activity Plasmodium falciparum F32-Tanzania assessed as decrease in appearance of mature parasite forms at 9 uM measured after 24 to 30 hrs of drug removal by rhodamine 123 staining; format: functional, organism-based; how it was run: as §2
Plasmodium falciparum [13] = experiment: Antiplasmodial activity against artemisinin-tolerant Plasmodium falciparum F32-Tanzania assessed as decrease in appearance of late-stage parasites at 9 uM after 24 hrs by FACS analysis; format: functional, organism-based
How it was run: (§3)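 Samples were stained with DAPI (1 μg/ml) and analysed immediately by flow cytometry (400,000 events). Gates were calibrated with uninfected RBCs, sorbitol-synchronized rings, and magnetically isolated trophozoites and schizonts.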

Plasmodium falciparum [14] = experiment: Antiplasmodial activity against artemisinin-tolerant Plasmodium falciparum F32-Tanzania assessed as decrease in appearance of late-stage parasites at 9 uM after 48 hrs by FACS analysis; format: functional, organism-based; how it was run: as §3
Plasmodium falciparum [15] = experiment: Antiplasmodial activity against artemisinin-tolerant Plasmodium falciparum F32-Tanzania assessed as decrease in appearance of late-stage parasites at 9 uM measured after 24 hrs of drug removal by FACS analysis; format: functional, organism-based; how it was run: as §3
Plasmodium falciparum [16] = experiment: Antiplasmodial activity against artemisinin-tolerant Plasmodium falciparum F32-Tanzania assessed as inhibition of parasite growth at 9 uM after 48 hrs by FACS analysis in presence of sorbitol; format: functional, organism-based
Plasmodium falciparum [17] = experiment: Antiplasmodial activity against artemisinin-tolerant Plasmodium falciparum F32-Tanzania assessed as inhibition of parasite growth at 9 uM measured after 24 to 30 hrs of drug removal by FACS analysis in presence of sorbitol; format: functional, organism-based
Plasmodium falciparum [18] = experiment: Antiplasmodial activity against artemisinin-tolerant Plasmodium falciparum F32-Tanzania assessed as decrease in parasite recovery time at 9 uM treated for 48 hrs in presence of 0.5 uM MDR1 inhibitor penfluridol; format: functional, organism-based
Plasmodium falciparum [19] = experiment: Antiplasmodial activity against Plasmodium falciparum F32-Tanzania assessed as time required to reach 5% parasitaemia at 9 uM treated for 48 hrs; format: functional; how it was run: as §1
Plasmodium falciparum [20] = experiment: Antiplasmodial activity against artemisinin-tolerant Plasmodium falciparum F32-Tanzania assessed as time required to reach 5% parasitaemia at 9 uM treated for 48 hrs; format: functional; how it was run: as §1
Plasmodium falciparum [21] = experiment: Antiplasmodial activity against Plasmodium falciparum F32-Tanzania assessed as time required to reach 5% parasitaemia at 18 uM treated for 48 hrs; format: functional; how it was run: as §1
Plasmodium falciparum [22] = experiment: Antiplasmodial activity against artemisinin-tolerant Plasmodium falciparum F32-Tanzania assessed as time required to reach 5% parasitaemia at 18 uM treated for 48 hrs; format: functional; how it was run: as §1
Plasmodium falciparum [23] = experiment: Antiplasmodial activity against Plasmodium falciparum F32-Tanzania assessed as inhibition of parasite growth at 35 uM treated for 48 hrs; format: functional, organism-based; how it was run: as §1
Plasmodium falciparum [24] = experiment: Antiplasmodial activity against artemisinin-tolerant Plasmodium falciparum F32-Tanzania assessed as time required to reach 5% parasitaemia at 35 uM treated for 48 hrs; format: functional; how it was run: as §1
Plasmodium falciparum [25] = experiment: Antiplasmodial activity against Plasmodium falciparum F32-Tanzania assessed as inhibition of parasite growth at 70 uM treated for 48 hrs; format: functional, organism-based; how it was run: as §1
Plasmodium falciparum [26] = experiment: Antiplasmodial activity against artemisinin-tolerant Plasmodium falciparum F32-Tanzania assessed as time required to reach 5% parasitaemia at 70 uM treated for 48 hrs; format: functional; how it was run: as §1
Plasmodium falciparum [27] = experiment: Antiplasmodial activity against Plasmodium falciparum F32-Tanzania assessed as time required to reach 5% parasitaemia at 2.6 uM treated for 48 hrs; format: functional
How it was run: (§4)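 Sorbitol-synchronized ring-stage cultures at 5% parasitemia and 2.5% hematocrit in human O+ erythrocytes, in RPMI with human serum at 37°C under 5% CO2. Drug-containing medium for 48 h, then RPMI wash and return to drug-free culture. Endpoint was days to reach 5% parasitemia, followed up to 21 days. Three or more independent experiments; mean ± SD.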

Plasmodium falciparum [28] = experiment: Antiplasmodial activity against artemisinin-tolerant Plasmodium falciparum F32-Tanzania assessed as time required to reach 5% parasitaemia at 2.6 uM treated for 48 hrs; format: functional; how it was run: as §4
Plasmodium falciparum [29] = experiment: Antiplasmodial activity against Plasmodium falciparum F32-Tanzania assessed as time required to reach 5% parasitaemia at 0.2 uM treated for 48 hrs; format: functional; how it was run: as §4
Plasmodium falciparum [30] = experiment: Antiplasmodial activity against artemisinin-tolerant Plasmodium falciparum F32-Tanzania assessed as time required to reach 5% parasitaemia at 0.2 uM treated for 48 hrs; format: functional; how it was run: as §4

SMILES: C[C@@H]1CC[C@H]2[C@@H](C)C(=O)O[C@@H]3O[C@@]4(C)CC[C@@H]1[C@]32OO4 [ARTEMISININ]
- inhibition (Plasmodium falciparum [1]): Active
- Time (Plasmodium falciparum [2]): 15 days
- inhibition (Plasmodium falciparum [3]): Active
- Time (Plasmodium falciparum [4]): 16 days
- Activity (Plasmodium falciparum [5]): 0.1%
- Activity (Plasmodium falciparum [6]): Active
- Activity (Plasmodium falciparum [7]): Active
- Activity (Plasmodium falciparum [8]): inactive
- Activity (Plasmodium falciparum [9]): inactive
- Activity (Plasmodium falciparum [10]): inactive
- Activity (Plasmodium falciparum [11]): Active
- Activity (Plasmodium falciparum [12]): Active
- Activity (Plasmodium falciparum [13]): Active
- Activity (Plasmodium falciparum [14]): Active
- Activity (Plasmodium falciparum [15]): inactive
- inhibition (Plasmodium falciparum [16]): Active
- inhibition (Plasmodium falciparum [17]): Active
- Activity (Plasmodium falciparum [18]): Active
- Time (Plasmodium falciparum [19]): 16 days
- Time (Plasmodium falciparum [20]): 6 days
- Time (Plasmodium falciparum [21]): <=17 day
- Time (Plasmodium falciparum [22]): 7 days
- inhibition (Plasmodium falciparum [23]): Active
- Time (Plasmodium falciparum [24]): 11 days
- inhibition (Plasmodium falciparum [25]): Active
- Time (Plasmodium falciparum [26]): 17 days

SMILES: C[C@H]1[C@H](OC(=O)CCC(=O)O)O[C@@H]2O[C@@]3(C)CC[C@H]4[C@H](C)CC[C@@H]1[C@@]24OO3 [ARTESUNATE]
- Time (Plasmodium falciparum [27]): 14 days
- Time (Plasmodium falciparum [28]): 6 days
- Time (Plasmodium falciparum [19]): 15 days
- Time (Plasmodium falciparum [20]): 8 days

SMILES: CCN(CC)CCCC(C)Nc1ccnc2cc(Cl)ccc12 (configuration not stated) [CHLOROQUINE]
- Time (Plasmodium falciparum [29]): 14 days
- Time (Plasmodium falciparum [30]): 14 days
